Molecular target: Protein-S-isoprenylcysteine O-methyltransferase (Homo sapiens, UniProt O60725)
Assay: Inhibition of human isoprenylcysteine carboxyl methyltransferase expressed in yeast His10myc3N-Icmt membranes using AFC substrate and [14C]-SAM and incubated for 30 mins by liquid scintillation counting based methyltransferase vapor diffusion assay
Type: cell membranes
Details: not given
Procedure, shortened: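 Crude yeast membranes (5 µg) in Tris-HCl 100 mM pH 7.4 with AFC 10 µM and [14C]-SAM 60 µM, compound at increasing concentrations, 5% DMSO; 37 °C 30 min, stopped with NaOH/SDS. Released radioactivity captured on filter paper over 2.5 h and counted. IC50 from specific activity (pmol/mg/min) versus concentration; three separate experiments in duplicate.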

Protein-S-isoprenylcysteine O-methyltransferase, sequence (O60725 whole entry, the tested form may be a part): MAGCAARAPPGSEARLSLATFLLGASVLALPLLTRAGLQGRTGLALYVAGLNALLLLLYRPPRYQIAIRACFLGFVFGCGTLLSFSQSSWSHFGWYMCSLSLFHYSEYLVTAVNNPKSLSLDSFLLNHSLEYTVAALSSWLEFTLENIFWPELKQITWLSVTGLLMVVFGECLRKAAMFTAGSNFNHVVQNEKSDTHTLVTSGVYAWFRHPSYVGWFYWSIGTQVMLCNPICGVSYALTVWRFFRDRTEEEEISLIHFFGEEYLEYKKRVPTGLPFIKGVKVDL

First: COC(=O)CCSC/C=C(\C)CCn1cc(CCc2ccc(-c3ccccc3)cc2)nn1
Second: CN1CCC(C(c2ccc3ccccc3c2)c2cccs2)CC1 (stereo not drawn)
The IC50 of the first is lower: 0.4 µM for the first, over 50 µM for the second. The first is the more potent here.

`Oc1c(C(c2cccs2)C2CCOCC2)ccc2ccccc12` (stereo not drawn) and `Oc1c(C(c2cccs2)C2CCOCC2)ccc2cccnc12` (stereo not drawn) are within 1.5-fold of each other in IC50: 18 µM for the first, 14 µM for the second.

Compared with `Oc1c(C(=C2CCOCC2)c2cccs2)ccc2ccccc12`, `c1ccc(C(=C2CCOCC2)c2cccs2)cc1` is higher in IC50: 7.7 µM for the first, over 50 µM for the second. The first is the more potent here.

`OC(c1ccccc1)(c1cccs1)C1CCOCC1` (stereo not drawn) and `O=C(c1ccc2ccccc2c1)C1CCOCC1` cannot be ordered by IC50: over 50 µM for the first, over 50 µM for the second.

`c1ccc(C(=C2CCOCC2)c2ccc3ccccc3c2)cc1` and `c1ccc2cc(CC3CCOCC3)ccc2c1` cannot be ordered by IC50: over 50 µM for the first, over 50 µM for the second.

Molecule `c1csc(C(c2ccc3ccccc3c2)C2CCNCC2)c1` (stereo not drawn) has an IC50 of over 50 µM.

Test system: not listed separately
Assay: Growth inhibition of human MIAPaCa2 cells expressing K-Ras G12C mutant after 5 days by MTT assay
Type: functional, cell-based
Details: MIA PaCa-2, 120 h
Procedure, shortened: (§1)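 MTT read-out; 1,000 cells per well seeded the day before, then medium replaced with inhibitor at increasing concentrations, 0.5% DMSO constant; 5 days at 37 °C. MTT (5 mg/mL solution) added for a further 4 h, formazan dissolved in DMSO, absorbance at 590 nm; mean absorbance per concentration plotted.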

Molecule `c1csc(C(=C2CCOCC2)c2ccc3ccccc3c2)c1` has an IC50 of 31.9 µM.

Test system: not listed separately
Assay: Growth inhibition of human PANC1 cells expressing K-Ras G12D mutant after 5 days by MTT assay
Type: functional, cell-based
Details: PANC-1, 120 h
Procedure, shortened: as §1

For `c1csc(C(=C2CCOCC2)c2ccc3ccccc3c2)c1`, the IC50 was 78 µM.

From ChEMBL document CHEMBL3822411, “Non-Substrate Based, Small Molecule Inhibitors of the Human Isoprenylcysteine Carboxyl Methyltransferase” (Medchemcomm, 2016)
